Reference: ChEMBL document CHEMBL1139081, “Rational design, synthesis, and structure-activity relationship of benzoxazolones: new potent mglu5 receptor antagonists based on the fenobam structure” (Bioorg Med Chem Lett, 2007)
pIC50, pKi: −log10 of the molar value.

Legend:
[1] = target: T1, Metabotropic glutamate receptor 5 (Homo sapiens, UniProt P41594); experiment: Binding affinity to mGluR5
[2] = target: T1, Metabotropic glutamate receptor 5; experiment: Antagonist activity at mGluR5 assessed as inhibition of Ca2+ […] by FLIPR; assay type: functional
[3] = Ratio of drug level in brain to plasma in rat after 3 hrs; assay type: ADME; conditions: brain and plasma
Outline: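 Blood/brain partitioning checked 3 h after administration as brain-to-plasma concentration ratio; cerebrospinal fluid concentration also measured, expressed as percentage of plasma concentration.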

[4] = Clearance in rat; assay type: ADME, organism-based; conditions: in vivo
Mus musculus = species: Mus musculus; experiment: Decrease in stress-induced hyperthermia in NMRI mouse; assay type: functional; conditions: read-out: MED
Outline: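 Stress-induced hyperthermia model of anxiety in NMRI mice, read as change in temperature (DT). Oral dosing at 10 and 30 mg/kg, vehicle 0.3% Tween 80 in 0.9% NaCl, 60 min pre-treatment. Each group compared to vehicle by independent t-test.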

[5] = Oral bioavailability in rat; assay type: ADME, organism-based; conditions: in vivo
[6] = Volume of distribution in rat; assay type: ADME, organism-based; conditions: in vivo
[7] = Half life in rat; assay type: ADME, organism-based; conditions: in vivo

T1 sequence (P41594 whole entry): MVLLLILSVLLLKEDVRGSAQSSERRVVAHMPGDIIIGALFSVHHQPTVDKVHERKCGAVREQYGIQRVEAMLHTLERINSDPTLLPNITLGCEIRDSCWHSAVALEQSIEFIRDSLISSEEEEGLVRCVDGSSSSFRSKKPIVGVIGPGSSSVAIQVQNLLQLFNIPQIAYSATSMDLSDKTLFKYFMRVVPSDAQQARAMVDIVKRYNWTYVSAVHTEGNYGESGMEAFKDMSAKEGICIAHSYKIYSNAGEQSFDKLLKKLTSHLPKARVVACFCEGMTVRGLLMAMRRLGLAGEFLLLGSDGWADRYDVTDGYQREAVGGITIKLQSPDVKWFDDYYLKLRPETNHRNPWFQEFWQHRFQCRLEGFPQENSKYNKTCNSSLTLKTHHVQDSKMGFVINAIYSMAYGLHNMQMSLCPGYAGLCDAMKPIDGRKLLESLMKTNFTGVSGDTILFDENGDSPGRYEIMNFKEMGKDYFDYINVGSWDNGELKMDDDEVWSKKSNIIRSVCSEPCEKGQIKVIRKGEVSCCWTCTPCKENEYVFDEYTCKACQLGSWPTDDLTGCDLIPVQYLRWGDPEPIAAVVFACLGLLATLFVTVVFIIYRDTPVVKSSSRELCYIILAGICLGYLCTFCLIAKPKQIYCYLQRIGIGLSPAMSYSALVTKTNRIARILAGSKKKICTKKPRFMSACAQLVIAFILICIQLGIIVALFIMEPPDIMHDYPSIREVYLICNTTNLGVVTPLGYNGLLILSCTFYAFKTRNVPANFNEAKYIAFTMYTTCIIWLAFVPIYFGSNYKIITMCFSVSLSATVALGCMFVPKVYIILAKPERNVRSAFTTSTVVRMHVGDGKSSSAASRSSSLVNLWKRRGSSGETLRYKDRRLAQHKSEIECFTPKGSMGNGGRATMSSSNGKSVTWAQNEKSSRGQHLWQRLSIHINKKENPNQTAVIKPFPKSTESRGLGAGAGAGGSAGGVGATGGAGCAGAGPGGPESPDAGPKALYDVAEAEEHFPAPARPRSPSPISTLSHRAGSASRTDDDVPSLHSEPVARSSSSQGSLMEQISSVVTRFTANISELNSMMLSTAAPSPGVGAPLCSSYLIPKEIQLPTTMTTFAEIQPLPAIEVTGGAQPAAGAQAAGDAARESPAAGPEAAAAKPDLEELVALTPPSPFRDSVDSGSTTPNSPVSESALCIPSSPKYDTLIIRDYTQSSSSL

Row | SMILES | pKi [1] | further results
1 | O=C1Cc2cccc(C(=O)Nc3cccc(Cl)c3)c2N1 | 6.40 | 
2 | O=C(Nc1ccccn1)c1cccc2oc(=O)[nH]c12 | 6.60 | 
3 | Cc1nc(NC(=O)c2cccc3oc(=O)[nH]c23)cs1 | 6.60 | 
4 | O=C(Nc1cccc(Cl)c1)c1cccc2nc[nH]c12 | < 5.00 | 
5 | O=C(Nc1cccc(Cl)c1)c1cccc2nn[nH]c12 | < 5.00 | 
6 | O=C(Nc1cccc(Cl)c1)c1cccc2[nH]c(=O)[nH]c12 | 5.41 | 
7 | Cc1nccc(NC(=O)c2cccc3oc(=O)[nH]c23)n1 | 5.71 | 
8 | O=C(Nc1ccc(Cl)cc1)c1cccc2oc(=O)[nH]c12 | 5.42 | 
9 | O=C(Nc1cccc(Cl)c1)c1cccc2[nH]c(=O)oc12 | < 5.00 | 
10 | O=C(Nc1cc(Cl)cc(Cl)c1)c1cccc2oc(=O)[nH]c12 | < 5.00 | 
11 | O=C(Nc1cccc(Cl)c1)c1cccc2oc(=O)[nH]c12 | 7.17 | pIC50 [2]: 6.71
12 | Cc1cc(NC(=O)c2cccc3oc(=O)[nH]c23)ccn1 | 5.51 | 
13 | Cc1cccc(NC(=O)c2cccc3oc(=O)[nH]c23)c1 | 6.96 | pIC50 [2]: 6.98
14 | N#Cc1cccc(NC(=O)c2cccc3oc(=O)[nH]c23)c1 | 6.49 | 
15 | O=C(Nc1cccc(Br)c1)c1cccc2oc(=O)[nH]c12 | 7.25 | pIC50 [2]: 7.03
16 | Cc1cccc(NC(=O)c2cccc3oc(=O)[nH]c23)n1 | 7.02 | Kp at 3 h [3]: 0.06; clearance [4]: 8.2 mL/min/kg; pIC50 [2]: 7.22; minimal effective dose (Mus musculus): 10 mg/kg; bioavailability [5]: 64%; Vd [6]: 0.18 L/kg; half-life [7]: 13.2 min
17 | O=C(Nc1cccc(C(F)(F)F)c1)c1cccc2oc(=O)[nH]c12 | 6.31 | 
18 | CC(=O)Nc1ccccc1C(=O)Nc1cccc(Cl)c1 | < 5.00 | 
19 | O=C(Nc1ccccc1Cl)c1cccc2oc(=O)[nH]c12 | < 5.00 | 
20 | O=C(Nc1ccccc1)c1cccc2oc(=O)[nH]c12 | 5.66 | 
21 | O=C(Nc1cccc(Cl)c1)c1cccc2cc[nH]c12 | 5.41 | 
22 | O=C1COc2cccc(C(=O)Nc3cccc(Cl)c3)c2N1 | 5.54 | 
23 | COc1cccc(NC(=O)c2cccc3oc(=O)[nH]c23)c1 | 5.41 | 
24 | Cn1c(=O)[nH]c2c(C(=O)Nc3cccc(Cl)c3)cccc21 | < 5.00 | 
